# MrgX1 ag – agonists of human MrgX1 receptor; MrgX1-HEK293 cells, Fluo-4 calcium fluorescence, agonist mode; hits give high values; B-score at 10 µM; actives 0.44% (n = 310,000);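 active = calcium response B-score plate-corrected fluorescence ratio at least 3 library SD, with starting fluorescence B-score inside 5 SD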
# Target sequence (Q96LB2 whole entry, looked up): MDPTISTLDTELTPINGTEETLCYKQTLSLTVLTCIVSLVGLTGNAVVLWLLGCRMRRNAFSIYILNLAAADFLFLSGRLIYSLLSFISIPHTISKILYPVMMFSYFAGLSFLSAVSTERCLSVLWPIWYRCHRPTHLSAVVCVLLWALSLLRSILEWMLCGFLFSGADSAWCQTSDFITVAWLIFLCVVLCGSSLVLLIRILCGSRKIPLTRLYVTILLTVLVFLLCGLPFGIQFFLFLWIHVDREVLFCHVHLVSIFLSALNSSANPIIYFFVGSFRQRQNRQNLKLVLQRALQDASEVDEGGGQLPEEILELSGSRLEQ
#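 Material: HEK293 cells stably expressing human MrgX1 receptor | Quantity: 15,000 cells per well | Times: Cells plated overnight, dye loaded 0.5 h 37 °C, 0.5 h room temperature | Measured by: Kinetic Fluo-4 NW fluorescence of intracellular calcium | Control set: Positive and negative controls per plate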
# RGS4 inh – human RGS4 inhibition; AID 463165; actives 0.45% (n = 310,000); P49798; B-score at 10 µM; HEK293 M3R/RGS4 inducible, Fluo-4 calcium flux; hits give high values; triggered by carbachol at its EC20;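 active = B-score, a plate-corrected calcium signal, over three deviations above library mean, with baseline fluorescence within five deviations of library mean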;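 also: RGS4 expression induced by doxycycline in cells with stable M3 receptor; B-score is computed from the integrated fluorescence ratio over baseline after carbachol; higher B-score means a larger calcium signal and so more RGS4 inhibition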
# Target sequence (P49798 whole entry, looked up): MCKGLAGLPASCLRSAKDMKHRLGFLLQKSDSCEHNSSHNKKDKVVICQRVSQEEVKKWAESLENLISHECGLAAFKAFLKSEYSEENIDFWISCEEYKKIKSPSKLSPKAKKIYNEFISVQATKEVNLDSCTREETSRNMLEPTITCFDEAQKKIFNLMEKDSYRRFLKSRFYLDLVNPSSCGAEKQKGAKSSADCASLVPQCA
# MrgX1 allo act – allosterically activates human MrgX1 receptor signaling | B-score at 10 µM | AID 588675 | MrgX1-HEK293, Fluo-4 calcium flux, FDSS; hits give high values | actives 0.63% (n = 310,000);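 active = plate-corrected calcium response at least 3 library SD above typical, normal starting fluorescence, not activating the receptor alone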;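 also: compound read alongside a low EC10 to EC30 dose of BAM8-22 agonist; peak minus trough fluorescence over baseline measured at the second addition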
# RGS4 pot – RGS4 potentiation or activation; HEK293 M3R/inducible RGS4, carbachol calcium flux Fluo4; hits give low values; B-score at 10 µM; actives 0.92% (n = 310,000); AID 463111;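 active = B-score of the integrated calcium signal more than 4 SD below the library mean, with starting fluorescence not abnormally high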;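 also: negative B-score means reduced calcium response which marks RGS4 activation or potentiation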
#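 Reagent: ECmax carbachol challenge; Test system: M3R-expressing HEK293 line, RGS4 induced by doxycycline; Schedule: overnight RGS4 induction, 30 min dye load 37 °C, 20 min compound RT; Detection: calcium dye Fluo4 fluorescence; Read-out: Agonist-evoked peak-minus-minimum fluorescence over baseline, integrated ratio, B score.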
# MrgX1 antagonist – human MrgX1 receptor antagonism, primary screen; Q96LB2; MRGX1-HEK293 calcium flux, Fluo-4, BAM8-22 antagonism; hits give low values; B-score at 10 µM; actives 1.3% (n = 310,000); AID 588676;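 active = calcium-response B-score plate-corrected more than 3 library SD below zero, starting fluorescence within 5 deviations, no agonist response on first addition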;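 also: peak minus trough fluorescence over baseline after final BAM8-22 challenge near maximal dose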
# MrgX1 antag conf – reconfirmed antagonist of human MrgX1 receptor signaling; shares compounds with MrgX1 antagonist; remaining BAM8-22 calcium response % of control (hits give low values), % at 10 µM; MrgX1-HEK293, BAM8-22 calcium flux, Fluo-4; hits give low values; actives 19% (n = 2,300);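 active = remaining agonist calcium response no higher than 100% minus 3 SD of agonist-only control wells, with starting fluorescence near control levels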;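 also: agonist BAM8-22 given at a near maximal EC90 to ECmax level; peak minus minimum fluorescence divided by baseline after agonist addition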
# HEK293 Ca flux – activity in parental HEK293 cells lacking MrgX1; shares compounds with MrgX1 antagonist; Fluo-4 calcium fluorescence, FDSS; fluorescence ratio F(max-min)/F0 at 10 µM; actives 2% (n = 4,000);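 active = duplicate-averaged calcium fluorescence ratio at least three times the standard deviation of buffer wells, a nonspecific response in parental cells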
# HEK293 Ca counter – MrgX1 allosteric activator counter-screen hit in parental HEK293 cells | fluorescence ratio F(max-min)/F0 at 10 µM | parental HEK293 calcium flux, Fluo-4 fluorescence ratio; hits give high values | actives 0.4% (n = 4,000) | AID 624114 | shares compounds with MrgX1 antagonist;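 active = calcium fluorescence ratio, averaged over duplicates, at least 3 SD of the buffer-well ratio, meaning a nonspecific response in receptor-free cells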;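 also: untransfected parental HEK293 lacking MrgX1 used as counterscreen for MrgX1 allosteric activators; fluorescence change taken during the second addition on a kinetic imager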
# HEK293 Ca cntr2 – counter-screen for MrgX1 activators: effect in parental HEK293 cells; shares compounds with MrgX1 antagonist; Fluo-4 calcium fluorescence (FDSS); hits give high values; fluorescence ratio F(max-min)/F0 at 10 µM; actives 8.7% (n = 4,000); AID 624115;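 active = calcium fluorescence ratio at least three times the spread of buffer wells, meaning a non-specific response in parental cells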
# Starred values were filed as active, the others as inactive; i = inactive; nt = no result given. Sampled rows, rich in hits. Any-hit rate of the full collection: about 3.5%.
SMILES,MrgX1 ag,RGS4 inh,MrgX1 allo act,RGS4 pot,MrgX1 antagonist,MrgX1 antag conf,HEK293 Ca flux,HEK293 Ca counter,HEK293 Ca cntr2
COc1cccc(CNC(=O)CCC2CCCN(C3CCOCC3)C2)c1 (stereo not given),i,i,i,i,i,nt,nt,nt,nt
CS(=O)(=O)c1ncc(Cl)c(C(=O)Nc2ccc(OC(F)F)cc2)n1,i,i,i,i,-4.9*,i,i,i,i
Cc1nnc(NC(=O)C2CCCN2C(=O)Nc2ccccc2)s1 (stereo not given),i,i,i,i,i,nt,nt,nt,nt
O=C(COc1coc(CN2CCN(c3ccccc3F)CC2)cc1=O)NC1CCCC1,i,i,i,i,i,nt,nt,nt,nt
CC(=O)N1CCc2cc(Br)cc(S(=O)(=O)NCCCN3CCC(C)CC3)c21,i,nt,i,nt,i,nt,nt,nt,nt
CCOC(=O)Nc1nc(-c2ccc(Cl)cc2Cl)cs1,i,i,i,i,-5.6*,i,i,i,i
O=[N+]([O-])c1cc([N+](=O)[O-])c(Oc2c(F)cccc2F)cc1NN1CCCCC1,i,i,i,i,i,nt,nt,nt,nt
C/C=C/c1ccc(Oc2nnnn2-c2ccc(C(=O)O)cc2)c(OC)c1,i,i,i,i,-4.6*,i,i,i,i
Cc1c(C#N)c2ccccc2n1CC(=O)NCC1CCCO1 (stereo not given),i,i,i,i,-5.1*,i,i,i,i
COC(=O)c1sc(-c2ccc(C(C)(C)C)cc2)cc1NC(=O)c1ccccc1C(=O)O,i,i,i,i,-7.1*,70%*,i,i,100*
CCOc1ccc(S(=O)(=O)NCCC(=O)OCC(=O)Nc2cc(C)on2)cc1,i,i,i,i,i,nt,nt,nt,nt
COc1cccc(CN(C)C(=O)CCNC(=O)c2ccc(Br)cc2)c1,i,i,i,i,i,nt,nt,nt,nt
CC(C)CNC(=O)c1cccc(NC(=O)Cc2ccc(Cl)cc2)c1,i,i,i,i,-5.5*,i,i,i,i
CC(C)(C)C(=O)Nc1sc2c(c1C#N)CCN(Cc1ccccc1)C2,i,i,i,i,-5.1*,i,i,i,i
CCN(CC)S(=O)(=O)c1cccc(-c2nnc(SCC(N)=O)n2C)c1,i,i,i,i,-6.7*,84%*,i,i,i
Cc1cc(NC(=O)C(C)SCC(=O)Nc2ccccc2C(C)(C)C)no1 (stereo not given),i,i,i,i,i,nt,nt,nt,nt
CCOC(=O)c1ccc(-n2c(CCC(=O)O)ccc2-c2cccs2)cc1,i,i,i,i,i,nt,nt,nt,nt
O=C(CSc1nc2ccccc2[nH]1)c1c[nH]c2ccccc12,i,i,i,i,-5.7*,i,i,i,i
CN(C)CCCn1c(SCC(=O)Nc2nc(-c3cccc(Br)c3)cs2)nc2ccccc2c1=O,i,i,i,i,i,nt,nt,nt,nt
Cn1c(C(=O)N2CCC(C(N)=O)CC2)cc2cc(Cl)ccc21,i,i,i,i,-6.1*,i,i,i,i
CCOC(=O)c1nnc(-c2ccccc2)nc1N1CCSCC1,i,i,i,i,-5.6*,i,i,i,i
COc1ccccc1CCC(=O)N(Cc1ccccc1)c1c(N)n(Cc2ccccc2)c(=O)[nH]c1=O,i,i,i,i,i,nt,nt,nt,nt
COc1ccc(CC(=O)NCc2cccs2)cc1,i,i,i,i,-6.6*,i,i,i,i
Cc1nn2c3c(cnc2c1-c1ccccc1)C(=O)CC(c1ccccc1)C3 (stereo not given),i,i,i,i,-5*,i,i,i,i
Cc1cccc(Nc2nc(N)nc(CSc3nccc(C)n3)n2)c1,i,i,i,i,i,nt,nt,nt,nt
SMILES,MrgX1 ag,RGS4 inh,MrgX1 allo act,RGS4 pot,MrgX1 antagonist,MrgX1 antag conf,HEK293 Ca flux,HEK293 Ca counter,HEK293 Ca cntr2
COC(=O)c1ccc2c(=O)sc(N3CCC(C(N)=O)CC3)nc2c1,i,i,i,i,-7.6*,i,i,i,i
CN(C)C1C(=O)c2ccccc2C1=O,i,i,i,i,-5*,i,i,i,i
COc1ccccc1Nc1nc2ccc(C)cc2n2cnnc12,i,i,i,i,i,nt,nt,nt,nt
Cc1nnc(NC(=O)CSc2nnc(CCc3nc4ccccc4[nH]3)n2C)s1,i,i,i,i,-4.6*,i,i,i,i
COC(=O)c1ccc(C)c(NC(=O)CCNC(=O)c2ccc([N+](=O)[O-])cc2)c1,i,i,i,i,i,nt,nt,nt,nt
COc1ccc2nc(C)cc(SCC(=O)N/N=C/c3cccc4ccccc34)c2c1,i,i,i,i,i,nt,nt,nt,nt
O=C(OCCCOC(=O)c1ccc([N+](=O)[O-])o1)c1ccc([N+](=O)[O-])o1,i,i,i,i,i,nt,nt,nt,nt
COc1ccc(NC2CCCN(C(=O)CN3C(=O)c4ccccc4C3=O)C2)cc1OC (stereo not given),i,i,i,i,i,nt,nt,nt,nt
C=CCOCCn1[nH]c2ccccc2c1=O,i,nt,i,nt,i,nt,nt,nt,nt
Cc1ccc(S(=O)(=O)N2CCN(c3cccc(C)c3)CC2)cc1,i,i,i,i,i,nt,nt,nt,nt
COC(=O)c1ccc(/C=C2\CCn3c2nc2cc(C(=O)O)ccc2c3=O)cc1,i,i,i,i,i,nt,nt,nt,nt
COc1cc(/C=N/NC(=O)c2ccccn2)ccc1OC(=O)c1ccc(Br)cc1,i,i,i,i,i,nt,nt,nt,nt
